Rows were chosen to be rich in hits. Some 3.1% of all compounds tested hit in one or more screens of this group.
PAFAH1B2 FP inh: PAFAH1B2 (human) inhibition | P68402 | recombinant PAFAH1B2, FP-rhodamine activity probe, fluorescence polarization | inhibition, % at 3.39 µM | 340,000 compounds, 1.2% hits | AID 492953;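 active = inhibition above the mean of all tested compounds plus 3 SD, cut at about 24% in these data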;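 also: 0% = enzyme with DMSO and 100% = wells lacking PAFAH1B2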
Target sequence (P68402 whole entry, looked up): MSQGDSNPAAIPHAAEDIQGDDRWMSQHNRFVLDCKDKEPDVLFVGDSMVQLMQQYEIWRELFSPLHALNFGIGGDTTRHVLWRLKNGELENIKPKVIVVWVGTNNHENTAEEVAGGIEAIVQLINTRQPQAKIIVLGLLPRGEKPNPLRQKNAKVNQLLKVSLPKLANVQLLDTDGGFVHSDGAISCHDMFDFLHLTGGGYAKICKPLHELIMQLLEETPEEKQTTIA
Apaf-1 inh: human Apaf-1 inhibition; O14727; reconstituted apoptosome caspase-3 activity, DEVD-Rh110 fluorescence; inhibition, % at 20 µM; 330,000 compounds, 0.71% hits; active = inhibition of at least 40% at 20 µM;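 also: plate controls were DMSO wells for no effect and DEVD-CHO caspase inhibitor wells for full effect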
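Material: biochemical Apaf-1 apoptosome reconstitution. Medium: Hepes buffer, pH 7.5. Also added: cytochrome c activation, bis-DEVD rhodamine 110 substrate. Timing: 30 min compound preincubation, 50 min activation, room temperature. Measured by: rhodamine 110 fluorescence at Ex 480/Em 540 nm.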
PAFAH2 FP inh: inhibitors of human PAFAH2 | Q99487 | recombinant PAFAH2, FP-rhodamine activity probe, fluorescence polarization | inhibition, % at 3.39 µM | 340,000 compounds, 0.99% hits | AID 492956;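 active = inhibition above the mean over all tested compounds plus 3 SD, cut at about 30% in these data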;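 also: inhibitors block probe labeling of enzyme so polarization drops; 0% = enzyme with DMSO and 100% = wells lacking PAFAH2 protein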
pPAFAH FP inh: inhibitors of human plasma PAF acetylhydrolase (pPAFAH). inhibition, % at 3.39 µM. AID 463082. 330,000 compounds, 1.5% hits. Q13093. recombinant pPAFAH, FP-rhodamine probe fluorescence polarization;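 active = inhibition above the mean inhibition across the screen plus 3 SD, cut at about 25% in these data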;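 also: inhibitors block binding of the rhodamine activity-based probe so polarization drops; 0% = enzyme with DMSO and 100% = wells lacking pPAFAH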
PAFAH1B3 FP inh: PAFAH1B3 (human) inhibition; Q15102; recombinant PAFAH1B3, FP-rhodamine probe, fluorescence polarization; inhibition, % at 3.39 µM; 340,000 compounds, 0.28% hits; AID 492972;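 active = inhibition above the screen-wide average of all tested compounds plus 3 SD, cut at about 25% in these data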;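 also: 0% = enzyme with DMSO only and 100% = wells lacking PAFAH1B3 protein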
Target sequence (Q15102 whole entry, looked up): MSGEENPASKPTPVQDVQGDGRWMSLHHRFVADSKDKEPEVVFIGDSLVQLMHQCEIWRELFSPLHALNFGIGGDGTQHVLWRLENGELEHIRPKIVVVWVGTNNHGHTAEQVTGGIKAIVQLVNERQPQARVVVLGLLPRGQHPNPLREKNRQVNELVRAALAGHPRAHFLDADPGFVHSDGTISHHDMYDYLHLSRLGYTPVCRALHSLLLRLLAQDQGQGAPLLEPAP
PAFAH2 FP conf: confirmation of human PAFAH2 inhibitors; inhibition, % at 3.39 µM; recombinant PAFAH2, FP-rhodamine activity probe, fluorescence polarization; AID 493030; 2,300 compounds, 65% hits; shares compounds with PAFAH2 FP inh;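 active = mean inhibition over three repeats above a set limit taken from the earlier primary screen, cut at about 30% in these data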;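 also: inhibitor blocks binding of rhodamine activity probe so polarization falls; 0% = enzyme with DMSO and 100% = wells lacking PAFAH2 protein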
Starred values were filed as active, the others as inactive; · = not tested or not shown.

SMILES	PAFAH1B2 FP inh	Apaf-1 inh	PAFAH2 FP inh	pPAFAH FP inh	PAFAH1B3 FP inh	PAFAH2 FP conf
Cc1ccc(NC(=O)COC(=O)c2ccco2)cc1C	5.9	-9.5	76.5*	-3.1	-0.7	59.2*
CCN1CCN(Cc2ccc(NC(=O)c3ccc(C)c(NC(=O)c4ccno4)c3)cc2C(F)(F)F)CC1	3.3	24.2	4.7	-6.8	1.1	·
CCOc1ccccc1C(=O)N(Cc1sccc1C)C1CCS(=O)(=O)C1 (stereo not drawn)	-0.5	4.8	0.6	0.0	0.1	·
CCOC(=O)c1cnc2oc3ccccc3n2c1=O	0.0	-4.1	3.9	2.0	0.2	·
OCCC1CN(Cc2ccc(Oc3ncccn3)cc2)CCN1Cc1ccc(F)c(F)c1 (stereo not drawn)	0.6	3.4	4.8	-2.6	4.4	·
Cc1cc(/C=C2\Sc3ccccc3N2C)cc(C)[n+]1CC1CCCO1 (stereo not drawn)	·	17.3	·	·	·	·
COc1ccc(N(CC(=O)NC2CCCCCC2)S(=O)(=O)c2ccccc2)cc1Cl	2.8	16.0	2.6	-1.1	3.7	·
Cc1nc(C)c(C(=O)OCC(=O)Nc2cccc(C)c2C)s1	1.0	0.3	66.3*	15.3	1.9	51.0*
COc1cc(SC)ccc1C(=O)OCC(=O)NC1CCCC1	11.2	-6.1	68.3*	21.4	7.3	57.4*
O=c1oc(-c2ccc(Br)cc2)nc2ccccc12	-4.7	11.6	76.3*	-6.0	4.3	69.8*
COc1ccc(CC(=O)NNC(=O)COc2ccc(Cl)cc2C)cc1S(=O)(=O)N1CCOCC1	3.4	6.7	9.8	1.8	10.4	·
COc1ccccc1CNC1CCCc2ccccc21 (stereo not drawn)	0.3	-7.1	-0.9	·	3.7	·
O=C(COC(=O)C12CC3CC(CC(O)(C3)C1)C2)Nc1ccc(Br)cc1F	-0.1	9.5	30.3*	1.0	4.5	12.9
O=c1oc(-c2ccccc2)nc2ccsc12	-3.6	0.9	43.7*	0.8	4.0	29.7*
COc1cc(OC)c(NS(=O)(=O)c2cccc(C(=O)OCC(=O)NCC3CCCO3)c2)cc1Cl (stereo not drawn)	3.0	-12.6	38.6*	17.5	-2.3	31.4*
O=C(Nn1c(COc2ccccc2)nc2ccccc2c1=O)C(Cl)(Cl)Cl	8.5	0.8	-4.9	·	3.5	·
Cc1noc(C)c1COc1ccc(C(=O)NCCc2ccc(F)cc2)cc1	2.2	7.6	10.4	1.6	5.3	·
COc1ccc(-c2nnc(SCC(=O)NC3CCCCC3)n2N)cc1	-1.8	5.9	11.0	·	-4.5	·
Cc1cc(C)c2c(-n3cccc3)nn(C)c2n1	3.1	7.7	-6.7	6.4	6.4	·
Cc1c(C)c2c(OCC(=O)NCC(C)C)cc3c(c2oc1=O)CCC(C)(C)O3	4.0	22.2	71.8*	·	6.3	51.7*
Cc1c(Cl)cnc(NC(=O)COC(=O)C2CC2)c1Cl	4.8	-3.0	43.5*	17.5	6.2	28.0
COc1ccc(NS(=O)(=O)c2cccc(C(=O)NNC(=O)c3ccccc3O)c2)cc1	1.0	15.8	4.2	14.6	9.1	·
COc1cccc(NC(=O)COC(=O)C2CCCCC2)c1	7.1	-10.0	82.1*	7.3	7.7	63.2*
CN(C)S(=O)(=O)c1cc(NC(=O)COC(=O)/C=C/c2ccco2)ccc1Cl	-9.0	-0.9	58.2*	6.7	-0.5	70.3*
Cc1nn(CC(=O)NCCCN2CCCC2)c(=O)c2nn(-c3ccccc3)c(C)c12	3.7	4.0	-6.8	-0.7	3.4	·
SMILES	PAFAH1B2 FP inh	Apaf-1 inh	PAFAH2 FP inh	pPAFAH FP inh	PAFAH1B3 FP inh	PAFAH2 FP conf
COc1cc(NC(=O)CCCNC(=O)Cn2cnc3sc(C)c(C)c3c2=O)cc(OC)c1OC	-1.4	-2.2	6.7	0.2	3.9	·
COc1cccc(NC(=O)COC(=O)c2c(F)cccc2F)c1	5.8	7.3	56.9*	3.6	7.0	29.6
CC(=O)Nc1ccc(NC2=C(Cl)C(=O)c3ccccc3C2=O)cc1	·	38.1	·	·	·	·
CCc1ccc(NC(=O)COC(=O)CCC2CCCC2)cc1	7.9	6.9	20.1	21.6	10.2	·
Cc1cc2ccccc2c(=O)[nH]1	-1.0	-17.6	4.0	4.7	3.1	·
Cc1cc(Cl)ccc1NC(=O)CN(C)C1=NS(=O)(=O)c2ccccc21	-4.2	-5.2	2.5	3.4	5.9	·
CCCCCCCCNCCS(=O)(=O)NC1CCCCC1	-1.6	·	4.1	·	-0.2	·
COc1cc(OC)c(C(=O)OCC(=O)NC2CCCCCCC2)cc1OC	2.7	16.3	74.7*	13.5	10.3	82.6*
